Activity calls are given as the source filed them. The calls are words filed in the database; no cut-off is given here.
Legend:
Salmonella typhimurium [1] = test: Genotoxicity in Salmonella typhimurium TA98 assessed as induction of revertant colonies at 200 ug/plate in absence of S9 mix by Ames test relative untreated control; type: toxicity, organism-based; conditions: salmonella enterica subsp. enterica serovar typhimurium
Outline: (§1)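 Ames test, Maron's method, histidine-requiring S. typhimurium TA98 and TA100, with and without S-9 mix; 200 µg/plate, vehicle and positive controls. Revertant colonies counted in triplicate (mean ± SD, n = 3); factor = treated/vehicle-control colonies; positive if ≥2-fold over vehicle.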

[2] = Cytotoxicity against mouse NIH/3T3 cells by WST dye based CCK8 assay; type: cell-based; conditions: NIH3T3
Outline: (§2)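 CCK-8 survival assay: WST-8 tetrazolium reduced by cellular dehydrogenases to orange formazan, giving living-cell count; compounds tested up to 100 µM maximum.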

Hepatitis C virus [3] = test: Antiviral activity against HCV genotype 1b NK/R2AN infected in human Huh7.5.1 cells expressing NS5A Y93H mutant assessed as reduction in virus replication at 100 pM to 1 uM by luciferase reporter gene assay; type: functional, organism-based; conditions: Hepacivirus hominis, subtype 1b NK/R2AN, Huh-7
Outline: (§3)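 Daclatasvir-resistant NS5A mutant RNAs were transcribed in vitro and electroporated into Huh7.5.1 cells grown in 12-well plates. At 4 h post-transfection, medium was replaced with DMEM containing serially diluted compounds. Cells were harvested 3 days later and Renilla luciferase activity was measured and normalized to mock-treated cells.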

Vero = test: Cytotoxicity against African green monkey Vero cells by WST dye based CCK8 assay; type: cell-based; conditions: Chlorocebus sabaeus; outline: as §2
Salmonella typhimurium [4] = test: Genotoxicity in Salmonella typhimurium TA100 assessed as induction of revertant colonies at 200 ug/plate in absence of S9 mix by Ames test relative untreated control; type: toxicity, organism-based; conditions: salmonella enterica subsp. enterica serovar typhimurium; outline: as §1
[5] = Half life in Sprague-Dawley rat at 5 mg/kg, iv by LC/MS/MS method; type: ADME, organism-based; conditions: in vivo
Outline: (§4)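 Sprague-Dawley rats, 2 male and 1 female per compound per route, parallel design. Vehicle 5% DMSO, 10% solutol, 85% HPBCD; IV 5 mg/kg bolus via tail vein, oral 10 mg/kg. Blood into K2-EDTA tubes at several time points, centrifuged, plasma analysed by LC/MS/MS; non-compartmental analysis.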

Hepatitis C virus [6] = test: Antiviral activity against HCV genotype 2a JFH5a infected in human Huh7.5.1 cells transfected with JFH5a-Rluc-ad34 assessed as reduction in virus proliferation by luciferase reporter gene assay; type: functional, cell-based, Hepacivirus hominis, Huh-7; conditions: Hepatitis C virus, genotype 2a JFH5a, Huh-7
Salmonella typhimurium [7] = test: Genotoxicity in Salmonella typhimurium TA98 assessed as induction of revertant colonies at 200 ug/plate in presence of S9 mix by Ames test relative untreated control; type: toxicity, organism-based; conditions: salmonella enterica subsp. enterica serovar typhimurium; outline: as §1
Hepatitis C virus [8] = test: Antiviral activity against HCV genotype 1b NK/R2AN infected in human Huh7.5.1 cells expressing NS5A L31V mutant assessed as reduction in virus replication at 100 pM to 1 uM by luciferase reporter gene assay; type: functional, organism-based; conditions: Hepacivirus hominis, subtype 1b NK/R2AN, Huh-7; outline: as §3
[9] = Stability in human liver microsomes assessed as compound remaining at 1 uM after 0.5 hrs by LC-MS/MS method; type: ADME; conditions: read-out: Stability
Outline: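 Pooled human liver microsomal fraction with β-NADPH, compound at 1 µM, incubated over 30 min; remaining compound in supernatant quantified by LC-MS/MS.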

[10] = Cytotoxicity against CHOK1 cells by WST dye based CCK8 assay; type: cell-based; conditions: Cricetulus griseus, CHO-K1; outline: as §2
hERG (KCNH2) = hERG (KCNH2) (Homo sapiens, UniProt Q12809); test: Inhibition of human ERG at 10 uM by fluorescence polarization assay based ligand binding assay
Cytochrome P450 2C19 = Cytochrome P450 2C19 (Homo sapiens, UniProt P33261); test: Inhibition of human CYP2C19 by luminometry; type: ADME
Outline: (§5)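 Human CYP1A2, 2C9, 2C19, 2D6 and 3A4 inhibition by P450-Glo luminescent assay per kit protocol; compounds at 100, 50, 10, 5, 1, 0.1 and 0.01 µM; luminometer read-out.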

HFL1 = test: Cytotoxicity against human HFL1 cells by WST dye based CCK8 assay; type: cell-based; outline: as §2
Cytochrome P450 1A2 = biological target: T1, Cytochrome P450 1A2 (Homo sapiens, UniProt P05177); test: Inhibition of human CYP1A2 by luminometry; type: ADME; outline: as §5
T1 sequence (P05177 whole entry): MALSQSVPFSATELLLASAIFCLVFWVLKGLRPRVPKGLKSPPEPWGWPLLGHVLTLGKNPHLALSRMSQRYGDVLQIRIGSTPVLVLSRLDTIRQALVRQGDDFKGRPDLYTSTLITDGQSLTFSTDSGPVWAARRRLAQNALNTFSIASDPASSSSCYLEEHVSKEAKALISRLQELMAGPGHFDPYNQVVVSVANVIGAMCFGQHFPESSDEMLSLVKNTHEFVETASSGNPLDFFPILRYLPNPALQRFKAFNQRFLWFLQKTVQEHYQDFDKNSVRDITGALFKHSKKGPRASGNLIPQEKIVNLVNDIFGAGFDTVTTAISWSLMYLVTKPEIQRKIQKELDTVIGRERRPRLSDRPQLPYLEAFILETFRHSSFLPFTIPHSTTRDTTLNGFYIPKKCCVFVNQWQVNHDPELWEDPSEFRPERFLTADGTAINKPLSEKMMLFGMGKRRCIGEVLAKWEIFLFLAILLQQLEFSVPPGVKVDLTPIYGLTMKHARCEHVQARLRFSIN

[11] = Oral bioavailability in Sprague-Dawley rat at 10 mg/kg by LC/MS/MS method; type: ADME, organism-based; conditions: in vivo; outline: as §4
Salmonella typhimurium [12] = test: Genotoxicity in Salmonella typhimurium TA100 assessed as induction of revertant colonies at 200 ug/plate in presence of S9 mix by Ames test relative untreated control; type: toxicity, organism-based; conditions: salmonella enterica subsp. enterica serovar typhimurium; outline: as §1
Cytochrome P450 3A4 = Cytochrome P450 3A4 (Homo sapiens, UniProt P08684); test: Inhibition of human CYP3A4 by luminometry; type: ADME; outline: as §5
[13] = Cytotoxicity against human Huh7.5.1 cells; type: cell-based, Huh-7
L929 = test: Cytotoxicity against mouse L929 cells by WST dye based CCK8 assay; type: cell-based; outline: as §2
Cytochrome P450 2C9 = Cytochrome P450 2C9 (Homo sapiens, UniProt P11712); test: Inhibition of human CYP2C9 by luminometry; type: ADME; outline: as §5
Hepatitis C virus [14] = test: Antiviral activity against HCV genotype 1b NK/R2AN infected in human Huh7.5.1 cells assessed as reduction in virus replication by luciferase reporter gene assay; type: functional, organism-based, Hepacivirus hominis, subtype 1b NK/R2AN, Huh-7; conditions: Hepatitis C virus, subtype 1b NK/R2AN, Huh-7
[15] = Half life in Sprague-Dawley rat at 10 mg/kg, po by LC/MS/MS method; type: ADME, organism-based; conditions: in vivo; outline: as §4
Cytochrome P450 2D6 = Cytochrome P450 2D6 (Homo sapiens, UniProt P10635); test: Inhibition of human CYP2D6 by luminometry; type: ADME; outline: as §5
Sequence of Cytochrome P450 2D6 (P10635 whole entry): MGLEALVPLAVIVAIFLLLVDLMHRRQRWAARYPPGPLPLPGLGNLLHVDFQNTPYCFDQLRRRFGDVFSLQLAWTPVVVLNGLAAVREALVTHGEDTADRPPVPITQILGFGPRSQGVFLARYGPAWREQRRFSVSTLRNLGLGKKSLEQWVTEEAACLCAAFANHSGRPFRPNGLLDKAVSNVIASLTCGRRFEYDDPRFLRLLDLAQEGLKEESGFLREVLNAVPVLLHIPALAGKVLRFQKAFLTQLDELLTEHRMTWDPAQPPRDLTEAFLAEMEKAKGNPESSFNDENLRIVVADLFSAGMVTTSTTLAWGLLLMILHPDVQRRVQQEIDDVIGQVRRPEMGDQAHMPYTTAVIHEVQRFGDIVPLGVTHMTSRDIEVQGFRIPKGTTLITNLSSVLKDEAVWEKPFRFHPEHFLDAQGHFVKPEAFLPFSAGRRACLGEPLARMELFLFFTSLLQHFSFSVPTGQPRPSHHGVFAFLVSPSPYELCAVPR

Sequence of Cytochrome P450 2C9 (P11712 whole entry): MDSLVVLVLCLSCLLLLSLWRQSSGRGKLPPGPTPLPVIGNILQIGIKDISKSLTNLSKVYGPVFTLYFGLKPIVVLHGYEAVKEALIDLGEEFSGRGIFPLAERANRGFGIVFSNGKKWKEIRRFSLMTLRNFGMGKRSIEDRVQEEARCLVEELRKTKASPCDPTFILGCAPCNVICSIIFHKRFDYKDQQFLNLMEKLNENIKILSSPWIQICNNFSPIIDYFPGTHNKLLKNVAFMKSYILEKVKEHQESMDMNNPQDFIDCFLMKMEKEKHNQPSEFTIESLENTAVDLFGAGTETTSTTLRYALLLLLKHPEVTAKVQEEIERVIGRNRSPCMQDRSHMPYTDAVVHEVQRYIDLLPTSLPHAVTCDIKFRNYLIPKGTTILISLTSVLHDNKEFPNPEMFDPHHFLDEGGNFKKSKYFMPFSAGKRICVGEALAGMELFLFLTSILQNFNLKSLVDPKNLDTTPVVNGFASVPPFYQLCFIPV
Sequence of hERG (KCNH2) (Q12809 whole entry): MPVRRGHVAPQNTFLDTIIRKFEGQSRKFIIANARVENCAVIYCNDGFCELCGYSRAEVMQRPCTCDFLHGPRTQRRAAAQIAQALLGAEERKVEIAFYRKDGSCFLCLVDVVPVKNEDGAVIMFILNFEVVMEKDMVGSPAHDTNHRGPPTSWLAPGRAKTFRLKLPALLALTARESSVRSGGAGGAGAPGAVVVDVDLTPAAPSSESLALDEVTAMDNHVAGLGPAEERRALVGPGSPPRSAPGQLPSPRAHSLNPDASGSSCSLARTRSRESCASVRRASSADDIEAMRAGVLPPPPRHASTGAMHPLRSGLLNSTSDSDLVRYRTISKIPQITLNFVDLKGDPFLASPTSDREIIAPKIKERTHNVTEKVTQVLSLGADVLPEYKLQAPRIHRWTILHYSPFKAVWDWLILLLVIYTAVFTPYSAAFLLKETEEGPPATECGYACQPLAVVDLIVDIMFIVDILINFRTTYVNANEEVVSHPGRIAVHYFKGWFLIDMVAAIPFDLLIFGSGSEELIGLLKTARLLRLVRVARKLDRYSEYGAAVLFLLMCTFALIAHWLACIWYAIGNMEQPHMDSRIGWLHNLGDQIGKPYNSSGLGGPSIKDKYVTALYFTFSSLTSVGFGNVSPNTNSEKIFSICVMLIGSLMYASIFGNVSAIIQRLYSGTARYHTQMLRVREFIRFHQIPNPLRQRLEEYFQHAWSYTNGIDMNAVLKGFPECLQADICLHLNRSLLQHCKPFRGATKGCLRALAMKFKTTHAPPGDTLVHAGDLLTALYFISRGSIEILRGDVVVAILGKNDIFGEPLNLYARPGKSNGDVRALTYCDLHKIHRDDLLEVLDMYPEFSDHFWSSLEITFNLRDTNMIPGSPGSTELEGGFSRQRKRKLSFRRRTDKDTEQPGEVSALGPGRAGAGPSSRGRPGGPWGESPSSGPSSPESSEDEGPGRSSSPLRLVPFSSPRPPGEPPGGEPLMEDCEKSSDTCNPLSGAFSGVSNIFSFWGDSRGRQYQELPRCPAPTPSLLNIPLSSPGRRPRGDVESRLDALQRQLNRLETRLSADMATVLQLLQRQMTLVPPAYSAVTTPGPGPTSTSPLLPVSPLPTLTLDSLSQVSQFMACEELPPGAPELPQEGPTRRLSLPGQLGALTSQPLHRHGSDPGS
Sequence of Cytochrome P450 3A4 (P08684 whole entry): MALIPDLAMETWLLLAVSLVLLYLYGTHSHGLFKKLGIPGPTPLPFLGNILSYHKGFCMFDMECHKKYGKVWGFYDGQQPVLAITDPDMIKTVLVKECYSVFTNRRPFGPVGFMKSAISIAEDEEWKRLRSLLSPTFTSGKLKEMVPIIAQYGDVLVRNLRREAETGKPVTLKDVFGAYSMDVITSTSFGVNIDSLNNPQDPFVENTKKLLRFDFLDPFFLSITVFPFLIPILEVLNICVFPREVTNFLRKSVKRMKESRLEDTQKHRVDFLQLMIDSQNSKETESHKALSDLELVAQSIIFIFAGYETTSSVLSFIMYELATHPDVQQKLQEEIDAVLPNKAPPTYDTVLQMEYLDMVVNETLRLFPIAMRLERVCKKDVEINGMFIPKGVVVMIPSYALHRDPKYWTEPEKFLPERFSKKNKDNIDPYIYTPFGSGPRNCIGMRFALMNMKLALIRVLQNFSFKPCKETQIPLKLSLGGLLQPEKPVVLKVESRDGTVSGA
Sequence of Cytochrome P450 2C19 (P33261 whole entry): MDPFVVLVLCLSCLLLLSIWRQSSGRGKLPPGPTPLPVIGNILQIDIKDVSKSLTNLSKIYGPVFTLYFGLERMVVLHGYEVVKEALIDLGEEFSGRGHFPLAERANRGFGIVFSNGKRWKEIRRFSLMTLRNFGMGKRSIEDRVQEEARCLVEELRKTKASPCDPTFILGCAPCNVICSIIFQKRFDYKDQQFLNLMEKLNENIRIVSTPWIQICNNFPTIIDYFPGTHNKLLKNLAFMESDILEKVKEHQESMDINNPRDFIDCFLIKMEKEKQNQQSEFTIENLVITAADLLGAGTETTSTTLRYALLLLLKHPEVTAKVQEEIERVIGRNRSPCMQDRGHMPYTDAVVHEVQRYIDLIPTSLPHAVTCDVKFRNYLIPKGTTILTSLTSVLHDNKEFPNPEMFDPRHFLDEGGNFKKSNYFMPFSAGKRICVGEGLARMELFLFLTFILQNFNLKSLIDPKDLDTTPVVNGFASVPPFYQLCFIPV

COC(=O)N[C@@H](C(=O)N1CCC[C@H]1C(=O)Nc1ccc2c(c1)C(F)(F)c1cc(NC(=O)[C@@H]3CCCN3C(=O)[C@H](NC(=O)OC)c3ccccc3)ccc1-2)c1ccccc1
fold change (FC) (Salmonella typhimurium [1]): 1.3 | IC50 [2]: > 100 µM | inhibition (Hepatitis C virus [3]): Active | IC50 (Vero): > 100 µM | fold change (FC) (Salmonella typhimurium [4]): 0.9 | half-life [5]: 0.9 h | EC50 (Hepatitis C virus [6]): 0.059 nM | fold change (FC) (Salmonella typhimurium [7]): 1.1 | inhibition (Hepatitis C virus [8]): Active | remaining at 0.5 h, 1 µM [9]: 92% | IC50 [10]: > 100 µM | inhibition at 10 µM (hERG (KCNH2)): 39.1% | EC50 (Cytochrome P450 2C19): 13.9 µM | IC50 (HFL1): > 100 µM | EC50 (Cytochrome P450 1A2): > 100 µM | bioavailability [11]: 7.6% | fold change (FC) (Salmonella typhimurium [12]): 0.9 | EC50 (Cytochrome P450 3A4): 0.976 µM | CC50 [13]: > 25 µM | IC50 (L929): > 100 µM | EC50 (Cytochrome P450 2C9): 0.277 µM | EC50 (Hepatitis C virus [14]): 3 pM | half-life [15]: 1.68 h | EC50 (Cytochrome P450 2D6): > 100 µM

— ChEMBL document CHEMBL3608246, “Novel benzidine and diaminofluorene prolinamide derivatives as potent hepatitis C virus NS5A inhibitors” (Eur J Med Chem, 2015)
